The list is not random: actives were taken first. Their share in the collection is about 2.1%.
Statin myotox sup – suppressors of simvastatin-induced myotoxicity in C2C12 myotubes | AID 602340 | rescue of ATP level, % at 7.49 µM | 330,000 tested, 0.78% active | ATP luminescence, 48 h; scaled: DMSO 0, geranylgeraniol control 100;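 active means mean ATP rescue above about 67%, or every replicate alone reaching that limit, limit read from the data, passing the limit was not always enough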;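 further: myotubes were challenged with 10 µM simvastatin during compound exposure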
A3A deaminase – blocks human APOBEC3A ssDNA deamination; inhibition, % at 20 µM; recombinant A3A, FAM/TAMRA ssDNA deamination fluorescence; AID 493011; 330,000 tested, 0.41% active;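 active means at least 40% inhibition at 20 µM here, with at most 30% in a related deaminase screen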;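 further: plate controls were A3A with DMSO for no effect and wells lacking A3A enzyme for full effect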
Target sequence (P31941 whole entry, looked up): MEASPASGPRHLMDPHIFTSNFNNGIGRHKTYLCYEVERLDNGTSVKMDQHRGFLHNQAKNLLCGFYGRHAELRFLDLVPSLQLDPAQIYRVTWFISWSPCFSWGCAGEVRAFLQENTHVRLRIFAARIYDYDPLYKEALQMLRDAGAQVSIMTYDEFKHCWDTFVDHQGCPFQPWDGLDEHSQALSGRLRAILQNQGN
Mot1-301 SUMO – inhibitors of SUMOylation pathway: yeast Mot1-301 growth rescue; S. cerevisiae Mot1-301 growth rescue, ATP luminescence, 38.5C; percent above DMSO median, 100 means doubled; growth rescue, % at 18.8 µM; 320,000 tested, 1% active; AID 2716;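 active means every valid replicate shows activation above 250% relative to neutral control wells; inactive means the rest, any valid replicate at or below 250%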;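 further: OY570 slx delta 5 strain wells were the positive control but not used for scaling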
ASAP1 GAP inh – inhibitors of human ASAP1 ArfGAP activity. Q9ULH1. ASAP1-stimulated ARF1 GTP hydrolysis, GDP FP detection. inhibition, % at 16.5 µM. 360,000 tested, 0.19% active; in the data active means inhibition above about 25%;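 further: 0% = vehicle with enzyme and substrate and 100% = no enzyme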
ARFGAP1 inhibitor – inhibits rat ARF GTPase activating protein 1. Q62848. Arfgap1-stimulated ARF1 GTP hydrolysis, GDP FP detection. inhibition, % at 16.5 µM. 360,000 tested, 0.26% active;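 active means inhibition above a per-plate limit, mean inhibition of low control wells plus 3 SD, cut at about 25% in these data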;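 further: 0% = DMSO wells with enzyme and 100% = wells lacking Arfgap1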
Target sequence (Q62848 1-136 limits assumed): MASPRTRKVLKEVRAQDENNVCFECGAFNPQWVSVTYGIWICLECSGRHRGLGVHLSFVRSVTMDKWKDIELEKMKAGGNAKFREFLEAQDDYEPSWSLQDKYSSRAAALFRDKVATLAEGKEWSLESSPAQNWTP
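Material: rat Arfgap1 GAP domain (His6, aa 1-136), purified enzyme. Also added: human ARF1(Δ1-17)-GTP substrate. Compound dosing: 16.5 µM single point, 1.26% DMSO. Timing: enzyme reaction 120 min at 25 °C after 20 min preincubation. Signal: GDP detection by fluorescence polarization. Read-out basis: percent inhibition of GAP-stimulated GDP formation, scaled between DMSO and no-Arfgap1 medians.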
APOBEC3G inh – blocks human APOBEC3G single-stranded DNA deamination; Q9HC16; recombinant A3G, ssDNA deamination FAM/TAMRA fluorescence; inhibition, % at 20 µM; 330,000 tested, 0.28% active; AID 493012;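 active means inhibition of at least 40% at 20 µM, with no more than 30% in the related APOBEC3A deaminase screen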;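 further: plate controls were DMSO wells with A3G for no effect and wells lacking A3G enzyme for full effect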
* marks the source's active call; other numbers are inactive results; nt = no result shown.

SMILES	Statin myotox sup	A3A deaminase	Mot1-301 SUMO	ASAP1 GAP inh	ARFGAP1 inhibitor	APOBEC3G inh
CC(C)=CC(=O)N1CCCC(N2CCN(c3ccccc3C)CC2)C1 (stereo not given)	14	-4	-9	-10	3	-7
COc1ccc(C(=O)Nc2n[nH]c(-c3ccncc3)n2)cc1	107*	1	177	-1	-2	-6
Cn1c(N)c(C(=O)COC(=O)C2(c3cccc(F)c3)CCCC2)c(=O)n(C)c1=O	108*	5	1	7	9	-6
CCCC#Cc1ccc([C@H]2[C@@H](CO)N(S(=O)(=O)c3cccc(F)c3)[C@H]2C#N)cc1	-29	nt	nt	nt	nt	nt
C[C@@H]1CCCCO[C@H](CN(C)Cc2ccncc2)[C@H](C)CN([C@@H](C)CO)C(=O)c2cc(NC(=O)Nc3ccc(F)cc3)ccc2O1	28	nt	nt	nt	nt	nt
O=c1c2c3c(sc2nc2n1CCCS2)CCCC3	114*	-6	138	-7	12	-4
CCCOc1c(Br)cc(C(N)=O)cc1OCC	nt	-1	316*	-6	-10	-6
COc1ccc(CCNc2oc(-c3ccc(OC)c(OC)c3)nc2C#N)cc1	-13	-2	-1	-6	-5	-3
CC1CN(C(=O)N[C@@H](Cc2ccccc2)C(=O)O)CC(C)O1 (stereo not given in full)	86*	0	5	-10	3	0
Cc1cnc(C(=O)Nc2nnc(C)s2)cn1	nt	-2	57	6	5	-2
CCCCCCCc1n[nH]c(=S)n1Cc1ccccc1	nt	-4	-12	-2	4	-7
O=[N+]([O-])c1ccccc1SN(Cc1ccccc1)c1ccccn1	nt	0	376*	8	9	-1
Cc1ccc(C)c(Nc2c([N+](=O)[O-])ccc3nonc23)c1	16	-5	11	-2	-2	-12
Cc1cc(C)cc(NC(=O)Cn2nnc(C(=O)NCc3ccc(F)cc3)c2N)c1	120*	-2	31	-2	2	-2
COc1cccc(C(C(=O)NC(C)(C)C)N(C(=O)CCC(=O)Nc2cc(C)on2)C(C)(C)C)c1OC (stereo not given)	67*	0	1	17	-2	0
C[C@H](N)c1nnc(SCC(=O)c2ccc(Cl)cc2)o1	119*	0	nt	6	4	-5
O=C(NC(=S)NCCN1CCOCC1)c1ccc(Cl)cc1Cl	89*	-3	9	1	9	-4
CN1C(=O)C2(C(C#N)=C(N)N(c3cc(Cl)cc(Cl)c3)C3=C2C(=O)CCC3)c2ccccc21 (stereo not given)	nt	-3	65	19	4	-6
COc1ccc(NC(=O)N(C)C[C@@H]2Oc3cc(-c4ccncc4)ccc3S(=O)(=O)N([C@H](C)CO)C[C@@H]2C)cc1	26	nt	nt	nt	nt	nt
CCCN(C)C[C@@H]1Oc2ncc(Br)cc2C(=O)N([C@H](C)CO)C[C@H]1C	-2	nt	nt	nt	nt	nt
O=C(c1ccco1)[C@@H]1[C@@H]2C(=O)N(c3ccccc3)C(=O)[C@@H]2C2c3ccccc3C=CN21 (stereo not given in full)	nt	-1	-1	34*	2	5
CN1[C@H](C(=O)N2CCCCC2)[C@@H](CO)[C@@H]2Cn3c(ccc(/C=C/c4ccccc4)c3=O)[C@@H]21	38	nt	nt	nt	nt	nt
COc1ccc([N+](=O)[O-])cc1N(CC(=O)N1CCOCC1)S(C)(=O)=O	-8	-1	-5	1	3	-1
Cc1ccccc1-c1nc(CN2CCC(C(=O)NCc3cccnc3)CC2)c(C)o1	99*	-2	-19	-16	6	-4
O=C(O)c1nn(-c2ccccc2)nc1-c1nn(-c2ccccc2)nc1C(=O)O	136*	2	-16	-9	7	0
O=C(NCC[C@@H]1CC[C@@H](NC(=O)C2CCCCC2)[C@@H](CO)O1)c1cc(Cl)cc(Cl)c1	1	nt	nt	nt	nt	nt
CCC(=O)N(C)C[C@H]1Oc2ncc(-c3ccc(C(=O)N(C)C)cc3)cc2C(=O)N([C@H](C)CO)C[C@@H]1C	5	nt	nt	nt	nt	nt
C[C@@H]1CN([C@H](C)CO)C(=O)Cc2cc(NC(=O)c3ccncc3)ccc2O[C@@H]1CN(C)Cc1ccc(Cl)c(Cl)c1	70*	nt	nt	nt	nt	nt
Cn1c(SCC(=O)Nc2cccc(C(=O)O)c2)nnc1-c1cc2cc(Br)ccc2o1	10	0	-6	-4	10	-3
